# Bioassay records as filed in PubChem BioAssay.
# The list is a sample of the results.
# Apaf-1 act – human Apaf-1 activation | O14727 | Apaf-1 apoptosome caspase-3 activation, DEVD-Rh110 fluorescence; hits give low values | activity change, negative = activation, % at 20 µM | hit rate 0.31% among 330,000;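 active = activity change at or below -40% at 20 µM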
#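 Assay system – biochemical Apaf-1 apoptosome reconstitution · Medium – 20 mM HEPES buffer, pH 7.5, containing CHAPS and BSA · Incubation – 30 min preincubation, 50 min reaction, room temperature · Measured by – Caspase-3-released Rh110 fluorescence, 540 nm emission, 480 nm excitation · Read-out – Caspase-3 cleavage activity downstream of Apaf-1 activation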
# Rh110 interf act – counter-screen for Apaf-1 activators: fluorescence interference; AID 504616; 980 tested, under 10 active; shares compounds with Apaf-1 act; fluorescence interference (activity change), % at 20 µM, hits read low; Rh110 fluorescence interference, quenched caspase reaction, Ex480/Em540;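 active = mean activity change at or below -40% when tested at 20 µM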
# Apaf-1 act conf – confirmation of human Apaf-1 activators | shares compounds with Apaf-1 act | reconstituted apoptosome caspase-3 activity, DEVD-Rh110 fluorescence; hits give low values | activity change, negative = activation, % at 20 µM | hit rate 5% among 980 | AID 504617;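 active = mean activity change at or below -40%, meaning activation of 40% or more, at 20 µM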
# An asterisk follows results filed as active; nt = no result shown.
SMILES,Apaf-1 act,Rh110 interf act,Apaf-1 act conf
COc1ccc(-c2nc(C(=O)NCC3CCCO3)cc3c2[nH]c2ccccc23)cc1 (stereo unspecified),-224*,17,21
O=S1(=O)N=C(Nc2ccc(S(=O)(=O)N3CCCCC3)cc2)c2ccccc21,-44*,-3,9
O=C(Nc1ccc(Cl)c(Cl)c1)Nc1nc(-c2ccccc2)cs1,-366*,11,16
Cc1occc1C(=O)Nc1ccc2ccccc2c1,-351*,1,15
CC1=NN(c2ccccc2)C(=O)/C1=C\c1cn(CCC#N)nc1-c1ccc(Cl)cc1,80,nt,nt
O=C(Nc1ccc(N2CCCC2)cc1)C(Cl)c1ccccc1 (stereo unspecified),65,nt,nt
c1ccc(C[C@H]2CNCCN2CCCCC2CCCCC2)cc1,49,nt,nt
CC1=NN(c2ccccc2)C(=O)C1,41,nt,nt
CCC(OCC(O)CN1CCCCC1)c1ccccc1 (stereo unspecified),-516*,0,12
O=C(NCCCO)C(=O)NCc1ccncc1,-63*,-80*,10
CCCCCCN(C(=O)CCCCCN1C(=O)NC(c2ccc(-c3ccccc3)cc2)C(C(=O)OCc2ccccc2)=C1C)C(C(=O)NCCCC)c1cccc(C(=O)OC)c1 (stereo unspecified),79,nt,nt
CCOc1ccccc1NC(=O)COc1ccc2ccc(=O)oc2c1,-87*,3,3
ONc1cccnc1-n1nc(C(F)(F)F)cc1C(F)(F)F,47,nt,nt
O=C(CCN1CCOCC1)N1CCCC(Nc2ccc(F)cc2)C1 (stereo unspecified),-56*,3,5
C=CCNc1nc(Cl)nc(Nc2ccc(OCC)cc2)n1,-51*,-2,11
CC1(C)CC2CC(C)(CN2C(=O)c2cccs2)C1 (stereo unspecified),-95*,6,13
CC(=O)Nc1ccc(C(=O)COC(=O)c2nc3nc(C)cc(C)n3n2)cc1,41,nt,nt
COC(=O)CCC(=O)OC1(C)C(=O)C=C2C=C(C3CC3)N(C3CCCCC3)C=C2C1=O (stereo unspecified),62,nt,nt
NC(=S)NNc1cccc2cccnc12,76,nt,nt
CCCCCc1cc(=O)oc2c(C(CCN3CCCC(C)C3)c3cc(OC)c(OC)c(OC)c3)c(OC)cc(OC)c12 (stereo unspecified),60,nt,nt
CCOC(=O)c1sc(NC(=O)c2ccco2)c(C#N)c1C,-211*,-1,12
COc1ccc2c(c1)Cc1sc(NC(=O)c3cccnc3)nc1-2,89,nt,nt
COc1ccc(-n2nc3cc(N)c(Br)cc3n2)cc1,69,nt,nt
C[C@@H](CSc1ccc(Br)cc1)CN1CC[C@H](NC(=O)OCc2ccccc2)CCC1=O,40,nt,nt
COc1ccc(N)cc1-n1c(C)ccc1C,84,nt,nt
SMILES,Apaf-1 act,Rh110 interf act,Apaf-1 act conf
COc1cc(-c2nc(C(=O)NC3CCN(Cc4ccccc4)CC3)cc3c2[nH]c2ccccc23)cc(OC)c1OC,41,nt,nt
O=C(CNc1cccc2ccccc12)N/N=C/c1ccccn1,48,nt,nt
COc1cc(C2NC(=O)NC(C)=C2C(=O)OCC2CCCO2)cc(OC)c1OC (stereo unspecified),-359*,9,11
CCCCCCOC(=O)C(C#N)c1nc2ccccc2nc1N1CCN(CC)CC1 (stereo unspecified),42,nt,nt
Cc1ccc2oc(=O)cc(CN3CC(C)OC(C)C3)c2c1 (stereo unspecified),-66*,11,8
CCOC(=O)C(NC(=O)c1ccccc1Cl)(Nc1ccc(C(F)(F)F)cc1)C(F)(F)F (stereo unspecified),-406*,5,9
COc1ccc(CN(C)C(=O)c2ccc(OCC(=O)Nc3cccc(C(F)(F)F)c3)c(OC)c2)c(OC)c1,45,nt,nt
CN(C)CCCN1c2ccccc2Sc2ccc(Cl)cc21,42,nt,nt
COc1ccc(OC)c2sc(N(CCCN(C)C)C(=O)c3ccc(S(=O)(=O)N4CCc5ccccc5C4)cc3)nc12,55,nt,nt
CCOC(=O)N1CCN(C(=O)C2CCN(S(=O)(=O)c3ccc(OCC)cc3)CC2)CC1,-164*,-3,18
CCCCCCCCCCCCOC(=O)C[N+](C)(C)C,46,nt,nt
O=C(O)c1cc(O)c2c(c1)[C@H]([C@H]1c3cc(C(=O)O)cc(O)c3C(=O)c3c(O[C@@H]4O[C@H](CO)[C@@H](O)[C@H](O)[C@H]4O)cccc31)c1cccc(OC3O[C@H](CO)[C@@H](O)[C@H](O)[C@H]3O)c1C2=O (stereo partly specified),89,nt,nt
c1ccc2c(c1)CC/C2=N/Nc1nc2ccccc2[nH]1,57,nt,nt
Cc1oc2c(c1C(=O)NCc1cccnc1)C(=O)c1ccccc1C2=O,86,nt,nt
COc1ccc(-n2nc(C(=O)NCC(=O)NC3CCCC(C)C3C)c3ccccc3c2=O)c(OC)c1 (stereo unspecified),55,nt,nt
Cc1[nH][nH]c(=O)c1C(c1ccc(-c2ccc(Cl)c(Cl)c2)o1)c1c(C)[nH][nH]c1=O,79,nt,nt
Oc1ccc(-c2csc(-c3c[nH]c4ccccc34)n2)c(O)c1,-276*,1,1
CCc1ccc2cccc3c2c1N=CN3C,87,nt,nt
CCOc1ccc(C(=O)Nc2sc3c(c2C(=O)OC)CC(C)(C)NC3(C)C)cc1,41,nt,nt
Nc1ccn([C@H]2C[C@H](O)[C@@H](CO)O2)c(=O)n1,-6,nt,nt
O=C(CN(Cc1cccs1)C(=O)CNS(=O)(=O)c1ccc(Cl)cc1)NCC1CCCO1 (stereo unspecified),-292*,1,9
CSCCC(NC(=O)COc1ccccc1)C(=O)N1CCC(C(N)=O)CC1 (stereo unspecified),64,nt,nt
COc1ccccc1-n1ccnc1SCC(=O)NCc1ccco1,-146*,16,19
Cc1nn(-c2ccccc2)c(C)c1CN(C)C(=O)c1ccc(S(=O)(=O)NCc2ccco2)cc1,49,nt,nt
Cc1cc(NC(=O)c2cccc(S(=O)(=O)N3CCOCC3)c2)no1,-50*,2,9
SMILES,Apaf-1 act,Rh110 interf act,Apaf-1 act conf
O=C(c1ccc(-c2ccccc2Cl)o1)N1CCCC(C(F)(F)F)C1 (stereo unspecified),41,nt,nt
O=C1C(Cl)=C(N2CCCCC2)C(=O)C(Cl)=C1c1cnc(N2CCCCC2)s1,48,nt,nt
O=C(NC1CCCC1)c1ccc2nc(-c3ccco3)c(-c3ccco3)nc2c1,44,nt,nt
COc1ccc(C(=O)/C=C/Nc2cc(C)ccn2)cc1,-165*,-3,16
CC(C)CCC(C)N=Cc1c(O)n(Cc2ccccc2)c(=O)c2ccccc12 (stereo unspecified),60,nt,nt
COC(=O)C1=C(C)N(CC2CC2)C(=NCc2cccc(C(F)(F)F)c2)N[C@H]1c1ccccc1,57,nt,nt
CSc1ccccc1NC(=O)CN(C)C(=O)c1ccc2c(c1)OCCO2,-74*,7,5
O=C(Nc1ccc(Oc2ccccc2)cc1)C1CCN(c2c3c(nc4ncnn24)CCC3)CC1,41,nt,nt
CN(C)CCCN(C(=O)c1ccco1)c1nc2ccc(F)cc2s1,-99*,6,10
COc1cccc(-c2cc(C(F)(F)F)n3nc(N)nc3n2)c1,-44*,-11,10
Cc1cc(C(=O)OCC(=O)Nc2ccccc2C#N)c(C)o1,-45*,-11,7
O=C(O)c1cccc(NC2=C(N3CCOCC3)C(=O)c3ccccc3C2=O)c1,84,nt,nt
N#CC1(NC(=O)COC(=O)c2cc(O)c3ccccc3c2O)CCCCC1,73,nt,nt
COc1cccc(OCC(O)CN2CCN(c3ccccc3)CC2)c1 (stereo unspecified),5,nt,nt
COc1cc(S(=O)(=O)Nc2ccccc2)ccc1NC=O,-49*,-3,11
COCCn1c(N)c(C(=O)NCC2CCCO2)c2nc3ccccc3nc21 (stereo unspecified),75,nt,nt
CCN1CCN(c2ccc(S(=O)(=O)N3CCOCC3)cc2NC(=O)CC(C)C)CC1,50,nt,nt
Cc1cccc(N(Cc2ccccc2)C(=O)C2CCN(C(=O)c3ccccc3C)CC2)c1,48,nt,nt
Cc1ccc(S(=O)(=O)Nc2ccc3c(c2)CC(=O)N([C@H](C)CO)C[C@@H](C)[C@H](CN(C)Cc2ccc(-c4ccccc4)cc2)O3)cc1,41,nt,nt
COC(=O)C1=C(C)N(Cc2ccccc2)C(=NCc2ccc3c(c2)OCO3)N[C@H]1c1ccccc1,45,nt,nt
Cc1cc(NC(=O)CSCC(=O)Nc2ccc(C)c(C)c2)no1,54,nt,nt
